Tested on: PC3 xenografts
Assay: PET imaging of PC3 xenografted Nu/Nu mice
Assay type: in vivo, mouse
Settings: 15 MBq injected, 20-minute scan
Method in brief: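 Male Nu/Nu mice (4–6 weeks old) got s.c. PC3 cells (1 × 10^6 in PBS, shoulders) or LNCaP cells (2.5 × 10^6 in PBS/Matrigel 1:1, hips). Tumors grew ≥4 weeks to ≥5 mm. Under isoflurane, mice received i.v. 3.7–7.4 MBq 64Cu peptide or 15 MBq [18F]-FDG, on a heated bed. Scans ran 20 min on small-animal PET with 3D MLEM reconstruction. ROI activity was expressed per cm³ as % injected dose.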

PC3 tumor [18F]-FDG uptake (PET): faultless
Structure (SMILES): OC[C@H]1OC(O)[C@H]([18F])[C@@H](O)[C@@H]1O (stereo partly drawn) [[^18F]-FDG, [^18F]-fluoro-2-deoxy-D-glucose]
